Experimental findings from paper PMC10764114 (ACS Omega, 2023) are described below.

The subject of data set [1] is U87-malignant glioma (ATCC-HTB-14). Nature of the data set: MTT assay, cytotoxicity against U87-malignant glioma cells. Format: cell-based, human. The following applies: Homo sapiens, Glioma cell; for viability at 10 µM / viability at 40 µM / viability at 80 µM / viability at 100 µM / viability at 150 µM: read-out: % cell viability U87; for IC50: read-out: IC50 (μM ± SEM U87). The gist of the method:
(§1)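 Cells grown in DMEM (4.5 g/L glucose, 10% FBS, 1% penicillin/streptomycin) at 37 °C, 5% CO₂. Seeded at 1 × 10³ cells/well and left 24 h to adhere. Test compound added at 10, 40, 80, 100 or 150 μM for 48 h (text also states MTT added 24 h post-dosing). MTT in PBS added for 3 h, formazan dissolved in DMSO for 30 min, OD read at 550 nm, % viability calculated from absorbance.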

The nature of data set [2]: MTT assay, cytotoxicity against normal HEK293 cells. It is filed as cell-based, human. The following applies: human, HEK293 cells. The gist of the method:
as §1

On to `CC(C)Cc1ccc(C(C)C(=O)NN=Cc2ccc(OCC(=O)NN=Cc3ccc(Cl)cc3Cl)cc2)cc1` (stereo not drawn) [5h, N′-(4-(2-(2-(2,4-Dichlorobenzylidene)hydrazinyl)-2-oxoethoxy)benzylidene)-2-(4-isobutylphenyl)propanehydrazide], for which, in data set [1], the viability at 10 µM stood at 50.2%, the viability at 40 µM turned out to be 50.1%, the viability at 80 µM amounted to 48.8% and the viability at 100 µM stood at 46%. For the same molecule, in data set [1], the viability at 150 µM came to 43.6% and the 50% inhibitory concentration (IC50) was found to be 120.1 ± 0.13 µM. Also, in data set [2], the viability at 48 h, 10 μM amounted to 84.1%; the viability at 48 h, 40 μM stood at 79.5%; the viability at 48 h, 80 μM amounted to 69.1%; the viability at 48 h, 100 μM worked out at 68.3%. For the same molecule, in data set [2], the viability at 48 h, 150 μM turned out to be 67.1%.

`CC(C)Cc1ccc(C(C)C(=O)NN=Cc2ccc(OCC(=O)NN=Cc3cc(Br)c(O)c(Br)c3)cc2)cc1` (stereo not drawn) [5i, N′-(4-(2-(2-(3,5-Dibromo-4-hydroxybenzylidene)hydrazinyl)-2-oxoethoxy)benzylidene)-2-(4-isobutylphenyl)propanehydrazide]: in data set [1], the viability at 10 µM amounted to 40.3%, the viability at 40 µM is 36.9%, the viability at 80 µM was 31.4% and the viability at 100 µM was 29.9%. Also, in data set [1], the viability at 150 µM was found to be 24.4% and the IC50 is 38.32 ± 0.1 µM. In data set [2], the viability at 48 h, 10 μM came to 67.6%; the viability at 48 h, 40 μM is 57.4%; the viability at 48 h, 80 μM turned out to be 55.7%; the viability at 48 h, 100 μM turned out to be 49.9%. The viability at 48 h, 150 μM in data set [2] worked out at 43.8%.

For the molecule `CC(C)Cc1ccc(C(C)C(=O)NN=Cc2ccc(OCC(=O)NN=Cc3ccc(Br)cc3F)cc2)cc1` (stereo not drawn) [5j, N′-(4-(2-(2-(4-Bromo-2-fluorobenzylidene)hydrazinyl)-2-oxoethoxy)benzylidene)-2-(4-isobutylphenyl)propanehydrazide], in data set [1], the viability at 10 µM was 187%, the viability at 40 µM was 128%, the viability at 80 µM came out at 94.2% and the viability at 100 µM was determined as 93.1%. Besides, in data set [1], the viability at 150 µM is 78.6% and the IC50 amounted to 43.71 ± 0.07 µM. In data set [2], the viability at 48 h, 10 μM is 44.5%; the viability at 48 h, 40 μM came to 40.1%; the viability at 48 h, 80 μM stood at 38.4%; the viability at 48 h, 100 μM came out at 36.8%. For the same molecule, the viability at 48 h, 150 μM in data set [2] worked out at 26.3%.

As for `COc1ccc(C=NNC(=O)COc2ccc(C=NNC(=O)C(C)c3ccc(CC(C)C)cc3)cc2)cc1OC` (stereo not drawn) [5l, N′-(4-(2-(2-(3,4-Dimethoxybenzylidene)hydrazinyl)-2-oxoethoxy)benzylidene)-2-(4-isobutylphenyl)propanehydrazide], in data set [1], the viability at 10 µM amounted to 97%, the viability at 40 µM turned out to be 88.4%, the viability at 80 µM was 84.9% and the viability at 100 µM stood at 84.2%. Also, in data set [1], the viability at 150 µM was found to be 79.7% and the half-inhibitory concentration (IC50) amounted to 72.83 ± 0.06 µM. Moreover, in data set [2], the viability at 48 h, 10 μM was 30.5%; the viability at 48 h, 40 μM turned out to be 28.1%; the viability at 48 h, 80 μM was 25.9%; the viability at 48 h, 100 μM was 24.9%. Moreover, in data set [2], the viability at 48 h, 150 μM turned out to be 24.2%.

On to `COc1ccc(C=NNC(=O)COc2ccc(C=NNC(=O)C(C)c3ccc(CC(C)C)cc3)cc2)c(O)c1` (stereo not drawn) [5m, N′-(4-(2-(2-(2-Hydroxy-4-methoxybenzylidene)hydrazinyl)-2-oxoethoxy)benzylidene)-2-(4-isobutylphenyl)propanehydrazide], for which, in data set [1], the viability at 10 µM stood at 142%, the viability at 40 µM was found to be 138%, the viability at 80 µM worked out at 34.5% and the viability at 100 µM is 134%. Moreover, in data set [1], the viability at 150 µM came out at 128% and the IC50 was determined as 150.5 ± 0.2 µM. For the same molecule, in data set [2], the viability at 48 h, 10 μM was found to be 26.2%; the viability at 48 h, 40 μM was found to be 26.1%; the viability at 48 h, 80 μM stood at 24.2%; the viability at 48 h, 100 μM was found to be 21.9%. In addition, the viability at 48 h, 150 μM in data set [2] turned out to be 18.6%.

For the molecule `COc1ccc(C=NNC(=O)COc2ccc(C=NNC(=O)C(C)c3ccc(CC(C)C)cc3)cc2)cc1O` (stereo not drawn) [5n, N′-(4-(2-(2-(3-Hydroxy-4-methoxybenzylidene)hydrazinyl)-2-oxoethoxy)benzylidene)-2-(4-isobutylphenyl)propanehydrazide], in data set [1], the viability at 10 µM amounted to 165%, the viability at 40 µM came out at 85.3%, the viability at 80 µM is 61.1% and the viability at 100 µM worked out at 42.7%. Also, in data set [1], the viability at 150 µM stood at 33.2% and the IC50 turned out to be 40.18 ± 0.07 µM. In data set [2], the viability at 48 h, 10 μM is 38.1%; the viability at 48 h, 40 μM is 28%; the viability at 48 h, 80 μM came to 24.8%; the viability at 48 h, 100 μM is 16.9%. Moreover, the viability at 48 h, 150 μM in data set [2] came to 12.6%.

Take `CCN(CC)c1ccc(C=NNC(=O)COc2ccc(C=NNC(=O)C(C)c3ccc(CC(C)C)cc3)cc2)cc1` (stereo not drawn) [5o, N′-(4-(2-(2-(4-(Diethylamino)benzylidene)hydrazinyl)-2-oxoethoxy)benzylidene)-2-(4-isobutylphenyl)propanehydrazide]: in data set [1], the viability at 10 µM stood at 146%, the viability at 40 µM came out at 122%, the viability at 80 µM was found to be 121% and the viability at 100 µM was 119%. Further, in data set [1], the viability at 150 µM came to 107% and the concentration for half-maximal inhibition (IC50) was 119.7 ± 0.25 µM. In data set [2], the viability at 48 h, 10 μM was determined as 49%; the viability at 48 h, 40 μM is 42.9%; the viability at 48 h, 80 μM amounted to 37.7%; the viability at 48 h, 100 μM turned out to be 35.8%. The viability at 48 h, 150 μM in data set [2] came out at 35.2%.

For the molecule `COc1cccc(C=NNC(=O)COc2ccc(C=NNC(=O)C(C)c3ccc(CC(C)C)cc3)cc2)c1` (stereo not drawn) [5p, 2-(4-Isobutylphenyl)-N′-(4-(2-(2-(3-methoxybenzylidene)hydrazinyl)-2-oxoethoxy)benzylidene)propanehydrazide], in data set [1], the viability at 10 µM stood at 151%, the viability at 40 µM amounted to 122%, the viability at 80 µM was 93.7% and the viability at 100 µM turned out to be 93.7%. In data set [1], the viability at 150 µM was 93.5% and the IC50 came to 90.68 ± 0.13 µM. Moreover, in data set [2], the viability at 48 h, 10 μM came out at 49.9%; the viability at 48 h, 40 μM turned out to be 49.4%; the viability at 48 h, 80 μM was determined as 49.2%; the viability at 48 h, 100 μM turned out to be 48.1%. In addition, the viability at 48 h, 150 μM in data set [2] came out at 39.3%.

Turning to `CC(C)Cc1ccc(C(C)C(=O)NN=Cc2ccc(OCC(=O)NN=Cc3ccc(F)cc3)cc2)cc1` (stereo not drawn) [5q, N′-(4-(2-(2-(4-Fluorobenzylidene)hydrazinyl)-2-oxoethoxy)benzylidene)-2-(4-isobutylphenyl)propanehydrazide], in data set [1], the viability at 10 µM is 183%, the viability at 40 µM came to 84%, the viability at 80 µM was determined as 81.7% and the viability at 100 µM was 48.5%. For the same molecule, in data set [1], the viability at 150 µM is 40.5% and the IC50 came out at 46 ± 0.08 µM. In data set [2], the viability at 48 h, 10 μM came out at 27.5%; the viability at 48 h, 40 μM is 25.4%; the viability at 48 h, 80 μM turned out to be 19.9%; the viability at 48 h, 100 μM amounted to 19.7%. In data set [2], the viability at 48 h, 150 μM worked out at 17.8%.

As for `CC(C)Cc1ccc(C(C)C(=O)NN=Cc2ccc(OCC(=O)NN=Cc3ccccc3O)cc2)cc1` (stereo not drawn) [5r, N′-(4-(2-(2-(2-Hydroxybenzylidene)hydrazinyl)-2-oxoethoxy)benzylidene)-2-(4-isobutylphenyl)propanehydrazide], in data set [1], the viability at 10 µM came out at 109%, the viability at 40 µM came out at 81.4%, the viability at 80 µM was determined as 72.8% and the viability at 100 µM stood at 45.5%. For the same molecule, in data set [1], the viability at 150 µM was 40.6% and the IC50 turned out to be 43.66 ± 0.04 µM. Also, in data set [2], the viability at 48 h, 10 μM turned out to be 39%; the viability at 48 h, 40 μM is 33.6%; the viability at 48 h, 80 μM is 32%; the viability at 48 h, 100 μM was found to be 26.1%. For the same molecule, the viability at 48 h, 150 μM in data set [2] was 25.1%.

`CC(C)Cc1ccc(C(C)C(=O)NN=Cc2ccc(OCC(=O)NN=Cc3cccc4ccccc34)cc2)cc1` (stereo not drawn) [5t, 2-(4-Isobutylphenyl)-N′-(4-(2-(2-(naphthalen-1-ylmethylene)hydrazinyl)-2-oxoethoxy)benzylidene)propanehydrazide]: in data set [1], the viability at 10 µM came to 179%, the viability at 40 µM was 169%, the viability at 80 µM worked out at 155% and the viability at 100 µM was 146%. Besides, in data set [1], the viability at 150 µM was 140% and the IC50 is 86.74 ± 0.26 µM. For the same molecule, in data set [2], the viability at 48 h, 10 μM came to 68.7%; the viability at 48 h, 40 μM was 58.9%; the viability at 48 h, 80 μM turned out to be 51%; the viability at 48 h, 100 μM worked out at 47.3%. Also, in data set [2], the viability at 48 h, 150 μM stood at 43%.

Turning to `CC(C)Cc1ccc(C(C)C(=O)NN=Cc2ccc(OCC(=O)NN)cc2)cc1` (stereo not drawn) [compound 4, N′-(4-(2-Hydrazinyl-2-oxoethoxy)benzylidene)-2-(4-isobutylphenyl)propanehydrazide], in data set [1], the viability at 10 µM was found to be 72.5%, the viability at 40 µM is 47.9%, the viability at 80 µM amounted to 41.6% and the viability at 100 µM was found to be 41.3%. Besides, in data set [1], the viability at 150 µM was determined as 33.7% and the half-maximal inhibitory concentration (IC50) is 59.9 ± 0.08 µM. In addition, in data set [2], the viability at 48 h, 10 μM was determined as 29.1%; the viability at 48 h, 40 μM is 28.6%; the viability at 48 h, 80 μM was determined as 28.2%; the viability at 48 h, 100 μM is 26.3%. The viability at 48 h, 150 μM in data set [2] is 9.96%.
